In brackets after ≈: the same amount, converted by molar mass.
What was measured:
[1] = test system: Bacteroides thetaiotaomicron; test: Ratio of antibacterial (Bacteroides thetaiotaomicron) activities compared to that of trimethoprim and metronidazole; type: functional
Escherichia coli [2] = test: Antibacterial (Escherichia coli) activity compared to trimethoprim.; type: functional
How it was run: (§1)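 Each MIC is divided by the MIC of trimethoprim run alongside. Serial dilutions were normally 0.1, 0.3, 1, 3, 10, etc., and occasionally 1, 5 and 10. For E. coli the value is the average over six strains.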

Streptococcus pyogenes [3] = test: Antibacterial ([…] CN10) activity compared to trimethoprim.; type: functional; how it was run: as §1
Shigella flexneri = test: Antibacterial (Shigella flexneri CN6007) activity compared to trimethoprim.; type: functional; how it was run: as §1
Klebsiella aerogenes [4] = test: Antibacterial (Enterobacter aerogenes 2201/86) activity compared to trimethoprim.; type: functional; how it was run: as §1
Serratia marcescens = test: Antibacterial (Serratia marcescens CN2398) activity compared to trimethoprim.; type: functional; how it was run: as §1
Klebsiella pneumoniae [5] = test: Antibacterial (Klebsiella pneumoniae CN3632) activity compared to trimethoprim.; type: functional; how it was run: as §1
Clostridioides difficile = test: Ratio of antibacterial (Clostridium difficile) activities compared to that of trimethoprim and metronidazole; type: functional
Staphylococcus aureus [6] = test: Antibacterial (Staphylococcus aureus CN491) activity compared to trimethoprim.; type: functional; how it was run: as §1
Phocaeicola vulgatus = test: Ratio of antibacterial (Bacteroides vulgatus) activities compared to that of trimethoprim and metronidazole; type: functional
Fusobacterium nucleatum = test: Ratio of antibacterial (Fusobacterium nucleatum) activities compared to that of trimethoprim and metronidazole; type: functional
[7] = Antibacterial (Salmonella typhi CN512) activity compared to trimethoprim.; type: functional, salmonella typhosa
Dihydrofolate reductase [8] = molecular target: T1, Dihydrofolate reductase (Rattus norvegicus, UniProt Q920D2); test: In vitro inhibition of rat liver dihydrofolate reductase.; details: read-out: I50
T1 sequence (Q920D2 whole entry): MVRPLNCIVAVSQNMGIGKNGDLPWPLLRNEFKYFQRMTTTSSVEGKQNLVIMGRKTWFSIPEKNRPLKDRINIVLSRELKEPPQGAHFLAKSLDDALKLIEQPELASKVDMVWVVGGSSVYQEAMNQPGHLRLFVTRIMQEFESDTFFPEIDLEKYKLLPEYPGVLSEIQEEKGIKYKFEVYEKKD

Pasteurella multocida = test: Antibacterial (Pasteurella multocides ATCC 6587) activity compared to trimethoprim.; type: functional; how it was run: as §1
Clostridium perfringens = test: Ratio of antibacterial (Clostridium perfringens) activities compared to that of trimethoprim and metronidazole; type: functional
[9] = test system: Mycolicibacterium smegmatis; test: Antibacterial (Mycobacterium smegmatis S3254) activity compared to trimethoprim.; type: functional; how it was run: as §1
Proteus vulgaris [10] = test: Antibacterial (Proteus vulgaris CN329) activity compared to trimethoprim.; type: functional; how it was run: as §1
Proteus vulgaris [11] = test: Ratio of antibacterial (Proteus vulgaris CN329) activities of compound and trimethoprim; type: functional; how it was run: as §1
Salmonella = test: Ratio of antibacterial (Salmonella typhi CN512) activities of compound and trimethoprim; type: functional, salmonella typhosa
Dihydrofolate reductase [12] = molecular target: T2, Dihydrofolate reductase (Escherichia coli, UniProt P0ABQ4); test: In vitro inhibition of dihydrofolate reductase of Escherichia coli; details: read-out: I50
T2 sequence (P0ABQ4 whole entry): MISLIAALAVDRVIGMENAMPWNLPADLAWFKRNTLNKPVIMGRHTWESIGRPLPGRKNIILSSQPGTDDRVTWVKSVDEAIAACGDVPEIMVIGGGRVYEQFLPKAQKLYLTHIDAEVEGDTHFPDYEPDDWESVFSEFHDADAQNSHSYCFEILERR
How it was run: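 The E. coli DHFR assay contained 1 nM enzyme, with the lower limit for I50 arbitrarily set at 2 nM. I50 was estimated from plots of % inhibition of steady-state velocity vs log inhibitor concentration.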

Shigella dysenteriae = test: Ratio of antibacterial (Shigella dysentariae CN513) activities of compound and trimethoprim; type: functional
Escherichia coli [13] = test: Ratio of antibacterial (Escherichia coli CN314) activities of compound and trimethoprim; type: functional
Klebsiella aerogenes [14] = test: Ratio of antibacterial (Enterobacter aerogenes, 2201/86) activities of compound and trimethoprim; type: functional; how it was run: as §1
Streptococcus pyogenes [15] = test: Ratio of antibacterial (Streptococcus pyogenes CN10) activities of compound and trimethoprim
Klebsiella pneumoniae [16] = test: Ratio of antibacterial (Klebsiella pneumoniae CN3632) activities of compound and trimethoprim; type: functional; how it was run: as §1
Staphylococcus aureus [17] = test: Ratio of antibacterial (Staphylococcus aureus CN491) activities of compound and trimethoprim; type: functional; how it was run: as §1

Row | SMILES | MIC [1] | MIC (Escherichia coli [2]) | MIC (Streptococcus pyogenes [3]) | MIC (Shigella flexneri) | MIC (Klebsiella aerogenes [4]) | MIC (Serratia marcescens) | MIC (Klebsiella pneumoniae [5]) | MIC (Clostridioides difficile) | MIC (Staphylococcus aureus [6]) | MIC (Phocaeicola vulgatus) | MIC (Fusobacterium nucleatum) | MIC [7] | IC50 (Dihydrofolate reductase [8]) | MIC (Pasteurella multocida) | MIC (Clostridium perfringens) | MIC [9] | MIC (Proteus vulgaris [10]) | also measured
1 | C=CCc1cc(Cc2cnc(N)nc2N)cc(CC=C)c1O | 0.4 µg/mL | 21 µg/mL (≈ 70.9 µM) | 1 µg/mL (≈ 3.37 µM) | 50 µg/mL (≈ 169 µM) | 20 µg/mL (≈ 67.5 µM) | > 10 µg/mL | 20 µg/mL (≈ 67.5 µM) | > 25 µg/mL | 1 µg/mL (≈ 3.37 µM) | 0.8 µg/mL | 0.8 µg/mL | 10 µg/mL (≈ 33.7 µM) | 9.6 µM | 100 µg/mL (≈ 337 µM) | > 25 µg/mL | 5 µg/mL (≈ 16.9 µM) | 50 µg/mL (≈ 169 µM) | –
2 | C=CCOc1ccc(Cc2cnc(N)nc2N)cc1OC | – | 7.6 µg/mL (≈ 26.5 µM) | 3 µg/mL (≈ 10.5 µM) | 10 µg/mL (≈ 34.9 µM) | 10 µg/mL (≈ 34.9 µM) | 10 µg/mL (≈ 34.9 µM) | 10 µg/mL (≈ 34.9 µM) | > 25 µg/mL | 10 µg/mL (≈ 34.9 µM) | – | 0.8 µg/mL | 10 µg/mL (≈ 34.9 µM) | 49 µM | 10 µg/mL (≈ 34.9 µM) | > 25 µg/mL | 3 µg/mL (≈ 10.5 µM) | 3 µg/mL (≈ 10.5 µM) | –
3 | CCCc1cc(Cc2cnc(N)nc2N)cc(OC)c1OC | 1.6 µg/mL | 6 µg/mL (≈ 19.8 µM) | 0.1 µg/mL (≈ 0.331 µM) | 10 µg/mL (≈ 33.1 µM) | 10 µg/mL (≈ 33.1 µM) | 3 µg/mL (≈ 9.92 µM) | 10 µg/mL (≈ 33.1 µM) | > 25 µg/mL | 0.1 µg/mL (≈ 0.331 µM) | 1.6 µg/mL | 0.4 µg/mL | 3 µg/mL (≈ 9.92 µM) | 37 µM | 10 µg/mL (≈ 33.1 µM) | > 25 µg/mL | 3 µg/mL (≈ 9.92 µM) | 10 µg/mL (≈ 33.1 µM) | –
4 | C=CCc1cc(Cc2cnc(N)nc2N)ccc1O | – | 16 µg/mL (≈ 62.4 µM) | 2 µg/mL (≈ 7.8 µM) | 10 µg/mL (≈ 39 µM) | 10 µg/mL (≈ 39 µM) | 20 µg/mL (≈ 78 µM) | 20 µg/mL (≈ 78 µM) | 25 µg/mL | 10 µg/mL (≈ 39 µM) | – | 0.8 µg/mL | 100 µg/mL (≈ 390 µM) | 94.5 µM | 10 µg/mL (≈ 39 µM) | > 25 µg/mL | 5 µg/mL (≈ 19.5 µM) | 50 µg/mL (≈ 195 µM) | –
5 | C=CCOc1ccc(Cc2cnc(N)nc2N)cc1 | – | 72 µg/mL (≈ 281 µM) | 10 µg/mL (≈ 39 µM) | 100 µg/mL (≈ 390 µM) | 10 µg/mL (≈ 39 µM) | > 20 µg/mL | 100 µg/mL (≈ 390 µM) | – | 100 µg/mL (≈ 390 µM) | – | – | 100 µg/mL (≈ 390 µM) | 320 µM | 100 µg/mL (≈ 390 µM) | – | 50 µg/mL (≈ 195 µM) | > 100 µg/mL | –
6 | C=CCc1cc(Cc2cnc(N)nc2N)cc(CCC)c1O | 0.8 µg/mL | 5 µg/mL (≈ 16.8 µM) | 1 µg/mL (≈ 3.35 µM) | 30 µg/mL (≈ 101 µM) | 30 µg/mL (≈ 101 µM) | 3 µg/mL (≈ 10.1 µM) | 30 µg/mL (≈ 101 µM) | > 25 µg/mL | 3 µg/mL (≈ 10.1 µM) | 0.8 µg/mL | 0.4 µg/mL | 100 µg/mL (≈ 335 µM) | 2 µM | 30 µg/mL (≈ 101 µM) | > 25 µg/mL | 10 µg/mL (≈ 33.5 µM) | 30 µg/mL (≈ 101 µM) | –
7 | CCOc1cc(Cc2cnc(N)nc2N)cc2c1OCO2 | – | – | – | – | – | – | – | – | – | – | – | – | 37 µM | – | – | – | – | MIC (Proteus vulgaris [11]): 10 µg/mL; MIC (Salmonella): 30 µg/mL; IC50 (Dihydrofolate reductase [12]): 0.041 µM; MIC (Shigella dysenteriae): 10 µg/mL; MIC (Escherichia coli [13]): 30 µg/mL; MIC (Klebsiella aerogenes [14]): 10 µg/mL; MIC (Streptococcus pyogenes [15]): 1 µg/mL; MIC (Klebsiella pneumoniae [16]): 30 µg/mL; MIC (Staphylococcus aureus [17]): 10 µg/mL
8 | C/C=C/c1cc(Cc2cnc(N)nc2N)cc(CCC)c1OC | 0.4 µg/mL | 26 µg/mL (≈ 83.2 µM) | 0.1 µg/mL (≈ 0.32 µM) | 100 µg/mL (≈ 320 µM) | 100 µg/mL (≈ 320 µM) | > 5 µg/mL | 100 µg/mL (≈ 320 µM) | 12.5 µg/mL | 1 µg/mL (≈ 3.2 µM) | 0.4 µg/mL | 0.8 µg/mL | 20 µg/mL (≈ 64 µM) | 24 µM | 20 µg/mL (≈ 64 µM) | 12.5 µg/mL | 2 µg/mL (≈ 6.4 µM) | > 100 µg/mL | –
9 | C=CCOc1ccc(Cc2cnc(N)nc2N)cc1CC=C | – | 72 µg/mL (≈ 243 µM) | 2 µg/mL (≈ 6.75 µM) | 500 µg/mL (≈ 1690 µM) | > 100 µg/mL | > 10 µg/mL | > 100 µg/mL | > 25 µg/mL | 10 µg/mL (≈ 33.7 µM) | – | 0.8 µg/mL | 1000 µg/mL (≈ 3370 µM) | 11 µM | 500 µg/mL (≈ 1690 µM) | > 25 µg/mL | > 100 µg/mL | > 50 µg/mL | –
10 | CCCOc1cc(Cc2cnc(N)nc2N)cc(OC)c1OC | – | 6 µg/mL (≈ 18.8 µM) | 0.3 µg/mL (≈ 0.942 µM) | 10 µg/mL (≈ 31.4 µM) | 3 µg/mL (≈ 9.42 µM) | 3 µg/mL (≈ 9.42 µM) | 10 µg/mL (≈ 31.4 µM) | – | 0.3 µg/mL (≈ 0.942 µM) | – | – | 10 µg/mL (≈ 31.4 µM) | 94.5 µM | 3 µg/mL (≈ 9.42 µM) | – | 3 µg/mL (≈ 9.42 µM) | 3 µg/mL (≈ 9.42 µM) | –
11 | C/C=C/c1cc(Cc2cnc(N)nc2N)cc(/C=C/C)c1OC | 0.4 µg/mL | 72 µg/mL (≈ 232 µM) | 0.1 µg/mL (≈ 0.322 µM) | 100 µg/mL (≈ 322 µM) | 100 µg/mL (≈ 322 µM) | > 5 µg/mL | 100 µg/mL (≈ 322 µM) | 25 µg/mL | 1 µg/mL (≈ 3.22 µM) | 0.8 µg/mL | 1.6 µg/mL | 100 µg/mL (≈ 322 µM) | 27 µM | 100 µg/mL (≈ 322 µM) | 25 µg/mL | 2 µg/mL (≈ 6.44 µM) | > 50 µg/mL | –
12 | C=CCOc1cc(Cc2cnc(N)nc2N)cc(OC)c1OC | 12.5 µg/mL | – | 0.3 µg/mL (≈ 0.948 µM) | 10 µg/mL (≈ 31.6 µM) | 10 µg/mL (≈ 31.6 µM) | 3 µg/mL (≈ 9.48 µM) | 10 µg/mL (≈ 31.6 µM) | > 25 µg/mL | 0.3 µg/mL (≈ 0.948 µM) | 6.2 µg/mL | 0.8 µg/mL | 10 µg/mL (≈ 31.6 µM) | 150 µM | 10 µg/mL (≈ 31.6 µM) | > 25 µg/mL | 3 µg/mL (≈ 9.48 µM) | 10 µg/mL (≈ 31.6 µM) | –
13 | COc1cc(Cc2cnc(N)nc2N)cc(CC(C)O)c1O (configuration not stated) | – | 4 µg/mL (≈ 13.1 µM) | 3 µg/mL (≈ 9.86 µM) | 3 µg/mL (≈ 9.86 µM) | 3 µg/mL (≈ 9.86 µM) | > 10 µg/mL | 10 µg/mL (≈ 32.9 µM) | – | 3 µg/mL (≈ 9.86 µM) | – | – | 10 µg/mL (≈ 32.9 µM) | 36 µM | 3 µg/mL (≈ 9.86 µM) | – | 3 µg/mL (≈ 9.86 µM) | 30 µg/mL (≈ 98.6 µM) | –

Reference: ChEMBL document CHEMBL1124568, “2,4-Diamino-5-benzylpyrimidines as antibacterial agents. 13. Some alkenyl derivatives with high in vitro activity against anaerobic organisms” (J Med Chem, 1989)
